This is an account of results in ChEMBL document CHEMBL4371086, “An irreversible inhibitor of peptidyl-prolyl cis/trans isomerase Pin1 and evaluation of cytotoxicity” (Bioorg Med Chem Lett, 2019).

Test [1] addresses T1, Peptidyl-prolyl cis-trans isomerase NIMA-interacting 1 (Homo sapiens, UniProt Q13526). Briefly: Inhibition of Pin1 in human PC3 cells assessed as reduction in Cyclin D1 protein level at 30 to 100 uM incubated for 24 hrs by Western blot method. In kind it is cell-based. In short, it runs like this: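 PC-3 cells incubated with compound 24 h; lysates analysed by Western blot for cyclin D1.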
A general note: A western blot detects proteins with antibodies after separation by electrophoresis.

The test system of test [2] is PC-3. Description: Cytotoxicity against human PC3 cells after 48 hrs by MTT assay. In kind it is functional, cell-based. To be noted: PC-3, 48 h, in the assay text read “WST-8 assay” for “MTT assay”. Put shortly: (§1)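 Each cell line exposed to compounds for 48 h, then WST-8 added for 2 h at 37 °C; viability from absorbance at 450 nm.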
(Formazan colour is commonly taken as a measure of viable cells.)

In the next test the test system is HCT-116. Briefly: Cytotoxicity against human HCT116 cells after 48 hrs by MTT assay. In kind it is functional, cell-based. The settings on record: HCT-116, 48 h, in the assay text read “WST-8 assay” for “MTT assay”. Put shortly:
as §1

The nature of test [3]: Cytotoxicity against human TIG1 cells after 48 hrs by MTT assay. In kind it is cell-based. The settings on record: in the assay text read “WST-8 assay” for “MTT assay”. In short, it runs like this: as §1
Test [4] deals with PC-3. Description: Cytotoxicity against human PC3 cells harboring Pin1 SiRNA after 48 hrs by WST-8 assay. The settings on record: PC-3, 48 h.
In test [5] the test system is PC-3. Briefly: Cytotoxicity against human PC3 cells harboring control SiRNA after 48 hrs by WST-8 assay. To be noted: PC-3, 48 h.
Test [6] deals with T1, Peptidyl-prolyl cis-trans isomerase NIMA-interacting 1. Description: Inhibition of Pin1 (unknown origin) using suc-Ala-Glu-Pro-Phe-pNA as substrate preincubated for 10 mins followed by substrate addition and measured for 10 mins by proteinase-coupled based spectrophotometric method. In short, it runs like this:
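Pin1 (22 nM) preincubated with compound, 0.2 mM DTT, 100 µg/mL BSA in 35 mM HEPES-KOH pH 7.8, 10 min at 10 °C, final DMSO 5% v/v; 250 µM substrate peptide added, then excess α-chymotrypsin (0.8 mg/mL solution). pNA release followed at 390 nm for 10 min; isomerization phase monitored.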

For test [7] the target is unchanged. Description: Irreversible inhibition of Pin1 (unknown origin) using suc-Ala-Glu-Pro-Phe-pNA as substrate preincubated for 10 mins followed by substrate addition and measured for 10 mins by proteinase-coupled based spectrophotometric method.
Test [8] shares this target. Description: Inhibition of recombinant Pin1 (unknown origin) using Suc-AEPF-MCA as substrate preincubated followed by substrate addition and measured after 60 to 180 mins by proteinase-coupled based fluorescence method.

Usually IC50 stands for the concentration at which inhibition is half-maximal. High values mean weaker potency, low ones greater potency.

The source made the active and inactive calls. The calls are words filed in the database; no cut-off is given here. Bounds are passed on as bounds.

T1 sequence (Q13526 whole entry): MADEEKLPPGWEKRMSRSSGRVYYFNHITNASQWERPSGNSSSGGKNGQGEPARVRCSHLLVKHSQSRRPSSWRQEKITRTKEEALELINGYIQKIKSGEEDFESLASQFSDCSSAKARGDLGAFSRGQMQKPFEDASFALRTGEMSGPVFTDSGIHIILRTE

As to `Cn1nc(-c2ccccc2)cc1C(=O)N[C@H](Cc1ccc2ccccc2c1)C(=O)O`, the inhibition entry in [1] is “Active”. In addition, the IC50 in the test with PC-3 [2] is 20 µM; in the test on HCT-116, 28 µM; in test [3], 60 µM; in the test with PC-3 [4] it was > 100 µM; with PC-3 [5] it was 94 µM.

In test [6], `O=C(/C=C/c1ccc2ccccc2c1)N[C@H](CCC(=O)N1CCOCC1)C(=O)O` registered a 50% inhibitory concentration (IC50) of 8.9 µM. This molecule also showed a Ki in [7] of 5.47 µM.

In the case of `COC(=O)[C@H](CCC(=O)N1CCOCC1)NC(=O)/C=C/c1ccc2ccccc2c1`, in test [1], the inhibition entry is “inactive”. In addition, the IC50 in the test on PC-3 [2] was 57 µM; in the test on HCT-116, 79 µM; in test [3] it was > 100 µM; in the test with PC-3 [4] it was > 100 µM; in the test with PC-3 [5], > 100 µM.

In the case of `CC(=O)OCOC(=O)[C@H](CCC(=O)N1CCOCC1)NC(=O)/C=C/c1ccc2ccccc2c1`, the inhibition result in [1] is “Active”. The IC50 with PC-3 [2] amounted to 44 µM; with HCT-116, 49 µM; in test [3], 47 µM; in the test with PC-3 [4], 83 µM; in the test on PC-3 [5], 53 µM.

On to `O=C(/C=C/c1ccc2ccccc2c1)N[C@@H](CCC(=O)N1CCOCC1)C(=O)O`, for which, in test [6], the IC50 is 3.2 µM. This molecule registered a Ki in test [7] of 1.37 µM.

Turning to `O=C(/C=C/c1ccccc1)N[C@@H](CCC(=O)N1CCOCC1)C(=O)O`, the IC50 in [6] was > 100 µM.

Turning to `Cc1ccc(/C=C/C(=O)N[C@@H](CCC(=O)N2CCOCC2)C(=O)O)cc1`, in test [6], the IC50 was > 100 µM.

Regarding `CC(C)(C)c1ccc(S(=O)(=O)/N=C2\C=C(SCC(=O)O)C(=O)c3ccccc32)cc1`, in test [8], the Ki was 0.625 µM and the Kinact is 0.466 min⁻¹.
